ChEMBL document CHEMBL1141663, “Synthesis and antibacterial activity of bis-[2-hydroxy-3-(1,7,8,9,10-pentamethyl-3,5-dioxo-4-aza-tricyclo[5.2.1.0(2,6)]dec-8-en-4-yloxy)-propyl]-dimethyl-ammonium chloride” (2008)
The source made the active and inactive calls.

Experiments:
[1] = test system: Pseudomonas aeruginosa; assay: Antibacterial activity against Pseudomonas aeruginosa ATCC 15442 at 100 ug/disk […] by disc-diffusion method; type: functional, organism-based
[2] = test system: Staphylococcus aureus; assay: Antibacterial activity against methicillin-resistant Staphylococcus aureus 54/05 isolates after 18 hrs; type: functional
Method in brief: (§1)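 Agar-dilution MIC on Mueller–Hinton II agar per CLSI guidelines. Aqueous test solutions were added to liquid agar to give two dilution series across 6.25–400 µg/mL. Solidified plates were spot-inoculated with 2 µL aliquots to a final inoculum of 10^4 […]. […] Strains were standard S. aureus strains or hospital patient isolates typed MSSA/MRSA.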

[3] = test system: Staphylococcus aureus; assay: Antibacterial activity against Staphylococcus aureus ATCC 25923 at 100 ug/disk after 24 to 48 hrs by disc-diffusion method; type: functional; settings: read-out: IZ
[4] = test system: Escherichia coli; assay: Antibacterial activity against Escherichia coli ATCC 10538 at 100 ug/disk […] by disc-diffusion method; type: functional, organism-based
[5] = test system: Staphylococcus aureus; assay: Antibacterial activity against methicillin-resistant Staphylococcus aureus 1/04 isolates after 18 hrs; type: functional; method in brief: as §1
[6] = test system: Staphylococcus aureus; assay: Antibacterial activity against methicillin-susceptible Staphylococcus aureus 7/04 isolates after 18 hrs; type: functional; method in brief: as §1
[7] = test system: Staphylococcus aureus; assay: Antibacterial activity against Staphylococcus aureus NCTC 4163 after 18 hrs; type: functional; settings: NCTC 4163, 18 h; method in brief: as §1
[8] = test system: Staphylococcus aureus; assay: Antibacterial activity against methicillin-resistant Staphylococcus aureus 84/05 isolates after 18 hrs; type: functional; method in brief: as §1
[9] = test system: Staphylococcus aureus; assay: Antibacterial activity against methicillin-susceptible Staphylococcus aureus 42/05 isolates after 18 hrs; type: functional; method in brief: as §1
[10] = test system: Staphylococcus aureus; assay: Antibacterial activity against methicillin-susceptible Staphylococcus aureus 2/04 isolates after 18 hrs; type: functional; method in brief: as §1
[11] = test system: Staphylococcus aureus; assay: Antibacterial activity against methicillin-susceptible Staphylococcus aureus 102/06 isolates after 18 hrs; type: functional; method in brief: as §1
[12] = test system: Pseudomonas aeruginosa; assay: Antibacterial activity against Pseudomonas aeruginosa NCTC 6749 at 100 ug/disk […] by disc-diffusion method; type: functional, organism-based
[13] = test system: Staphylococcus aureus; assay: Antibacterial activity against methicillin-susceptible Staphylococcus aureus 14/04 isolates after 18 hrs; type: functional; method in brief: as §1
[14] = test system: Staphylococcus aureus; assay: Antibacterial activity against methicillin-resistant Staphylococcus aureus 85/06 isolates after 18 hrs; type: functional; method in brief: as §1
[15] = test system: Staphylococcus aureus; assay: Antibacterial activity against Staphylococcus aureus ATCC 6538P at 400 ug/disk after 24 to 48 hrs by disc-diffusion method; type: functional; settings: read-out: IZ
[16] = test system: Bacillus subtilis; assay: Antibacterial activity against Bacillus subtilis ATCC 6633 at 100 ug/disk […] by disc-diffusion method; type: functional; settings: read-out: IZ
[17] = test system: Staphylococcus aureus; assay: Antibacterial activity against methicillin-susceptible Staphylococcus aureus 3/04 isolates after 18 hrs; type: functional; method in brief: as §1
[18] = test system: Enterococcus hirae; assay: Antibacterial activity against Enterococcus hirae ATCC 10541 at 100 ug/disk […] by disc-diffusion method; type: functional; settings: read-out: IZ
[19] = test system: Staphylococcus aureus; assay: Antibacterial activity against Staphylococcus aureus ATCC 29213 after 18 hrs; type: functional; settings: ATCC 29213, 18 h; method in brief: as §1
[20] = test system: Enterococcus hirae; assay: Antibacterial activity against Enterococcus hirae ATCC 10541 at 400 ug/disk after 24 to 48 hrs by disc-diffusion method; type: functional; settings: read-out: IZ
[21] = test system: Staphylococcus aureus; assay: Antibacterial activity against methicillin-resistant Staphylococcus aureus 48/05 isolates after 18 hrs; type: functional; method in brief: as §1
[22] = test system: Bacillus subtilis; assay: Antibacterial activity against Bacillus subtilis ATCC 6633 at 400 ug/disk […] by disc-diffusion method; type: functional; settings: read-out: IZ
[23] = test system: Staphylococcus aureus; assay: Antibacterial activity against methicillin-susceptible Staphylococcus aureus 65/05 isolates after 18 hrs; type: functional; method in brief: as §1
[24] = test system: Staphylococcus aureus; assay: Antibacterial activity against methicillin-susceptible Staphylococcus aureus 112/06 isolates after 18 hrs; type: functional; method in brief: as §1
[25] = test system: Bordetella bronchiseptica; assay: Antibacterial activity against Bordetella bronchiseptica ATCC 4617 at 100 ug/disk […] by disc-diffusion method; type: functional; settings: read-out: IZ
[26] = test system: Staphylococcus aureus; assay: Antibacterial activity against methicillin-resistant Staphylococcus aureus 46/05 isolates after 18 hrs; type: functional; method in brief: as §1
[27] = test system: Staphylococcus aureus; assay: Antibacterial activity against methicillin-susceptible Staphylococcus aureus 40/05 isolates after 18 hrs; type: functional; method in brief: as §1
[28] = test system: Candida albicans; assay: Antimicrobial activity against Candida albicans ATCC 10231 at 100 ug/disk after 24 to 48 hrs by disc-diffusion method; type: functional, organism-based
Method in brief: (§2)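 Antifungal disc diffusion on YNB agar under CLSI guidelines. Sterile 10 mm filter-paper discs were loaded from aqueous solution with 100 or 400 µg of compound per disc. Plates were read after 24–48 h incubation at 30 °C.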

[29] = test system: Staphylococcus aureus; assay: Antibacterial activity against methicillin-resistant Staphylococcus aureus 92/06 isolates after 18 hrs; type: functional; method in brief: as §1
[30] = test system: Staphylococcus aureus; assay: Antibacterial activity against methicillin-resistant Staphylococcus aureus 19/04 isolates after 18 hrs; type: functional; method in brief: as §1
[31] = test system: Staphylococcus aureus; assay: Antibacterial activity against methicillin-resistant Staphylococcus aureus 80/05 isolates after 18 hrs; type: functional; method in brief: as §1
[32] = test system: Staphylococcus aureus; assay: Antibacterial activity against methicillin-resistant Staphylococcus aureus 29/04 isolates after 18 hrs; type: functional; method in brief: as §1
[33] = test system: Staphylococcus aureus; assay: Antibacterial activity against Staphylococcus aureus ATCC 25923 after 18 hrs; type: functional; settings: ATCC 25923, 18 h; method in brief: as §1
[34] = test system: Staphylococcus aureus; assay: Antibacterial activity against Staphylococcus aureus NCTC 4163 at 400 ug/disk after 24 to 48 hrs by disc-diffusion method; type: functional; settings: read-out: IZ
[35] = test system: Bordetella bronchiseptica; assay: Antibacterial activity against Bordetella bronchiseptica ATCC 4617 at 400 ug/disk […] by disc-diffusion method; type: functional; settings: read-out: IZ
[36] = test system: Staphylococcus aureus; assay: Antibacterial activity against Staphylococcus aureus ATCC 25923 at 400 ug/disk after 24 to 48 hrs by disc-diffusion method; type: functional; settings: read-out: IZ
[37] = test system: Staphylococcus aureus; assay: Antibacterial activity against methicillin-susceptible Staphylococcus aureus 69/05 isolates after 18 hrs; type: functional; method in brief: as §1
[38] = test system: Staphylococcus aureus; assay: Antibacterial activity against methicillin-resistant Staphylococcus aureus 5/04 isolates after 18 hrs; type: functional; method in brief: as §1
[39] = test system: Staphylococcus aureus; assay: Antibacterial activity against methicillin-resistant Staphylococcus aureus 55/05 isolates after 18 hrs; type: functional; method in brief: as §1
[40] = test system: Staphylococcus aureus; assay: Antibacterial activity against methicillin-resistant Staphylococcus aureus 93/06 isolates after 18 hrs; type: functional; method in brief: as §1
[41] = test system: Staphylococcus aureus; assay: Antibacterial activity against methicillin-susceptible Staphylococcus aureus 28/04 isolates after 18 hrs; type: functional; method in brief: as §1
[42] = test system: Escherichia coli; assay: Antibacterial activity against Escherichia coli ATCC 25922 at 100 ug/disk […] by disc-diffusion method; type: functional, organism-based
[43] = test system: Staphylococcus aureus; assay: Antibacterial activity against methicillin-resistant Staphylococcus aureus 47/05 isolates after 18 hrs; type: functional; method in brief: as §1
[44] = test system: Staphylococcus aureus; assay: Antibacterial activity against methicillin-susceptible Staphylococcus aureus 101/06 isolates after 18 hrs; type: functional; method in brief: as §1
[45] = test system: Staphylococcus aureus; assay: Antibacterial activity against methicillin-resistant Staphylococcus aureus 56/05 isolates after 18 hrs; type: functional; method in brief: as §1
[46] = test system: Staphylococcus aureus; assay: Antibacterial activity against methicillin-susceptible Staphylococcus aureus 98/06 isolates after 18 hrs; type: functional; method in brief: as §1
[47] = test system: Candida albicans; assay: Antimicrobial activity against Candida albicans ATCC 10231 at 400 ug/disk after 24 to 48 hrs by disc-diffusion method; type: functional; settings: read-out: IZ; method in brief: as §2
[48] = test system: Pseudomonas aeruginosa; assay: Antibacterial activity against Pseudomonas aeruginosa ATCC 15442 at 400 ug/disk […] by disc-diffusion method; type: functional, organism-based
[49] = test system: Staphylococcus aureus; assay: Antibacterial activity against methicillin-susceptible Staphylococcus aureus 4/04 isolates after 18 hrs; type: functional; method in brief: as §1
[50] = test system: Staphylococcus aureus; assay: Antibacterial activity against methicillin-susceptible Staphylococcus aureus 36/05 isolates after 18 hrs; type: functional; method in brief: as §1
[51] = test system: Staphylococcus aureus; assay: Antibacterial activity against methicillin-resistant Staphylococcus aureus 53/05 isolates after 18 hrs; type: functional; method in brief: as §1
[52] = test system: Staphylococcus aureus; assay: Antibacterial activity against methicillin-susceptible Staphylococcus aureus 60/05 isolates after 18 hrs; type: functional; method in brief: as §1
[53] = test system: Staphylococcus aureus; assay: Antibacterial activity against methicillin-susceptible Staphylococcus aureus 72/05 isolates after 18 hrs; type: functional; method in brief: as §1
[54] = test system: Staphylococcus aureus; assay: Antibacterial activity against methicillin-resistant Staphylococcus aureus 83/05 isolates after 18 hrs; type: functional; method in brief: as §1
[55] = test system: Staphylococcus aureus; assay: Antibacterial activity against methicillin-resistant Staphylococcus aureus 79/05 isolates after 18 hrs; type: functional; method in brief: as §1
[56] = test system: Staphylococcus aureus; assay: Antibacterial activity against methicillin-resistant Staphylococcus aureus 90/06 isolates after 18 hrs; type: functional; method in brief: as §1
[57] = test system: Staphylococcus aureus; assay: Antibacterial activity against Staphylococcus aureus ATCC 29213 at 100 ug/disk after 24 to 48 hrs by disc-diffusion method; type: functional; settings: read-out: IZ
[58] = test system: Staphylococcus aureus; assay: Antibacterial activity against Staphylococcus aureus NCTC 4163 at 100 ug/disk after 24 to 48 hrs by disc-diffusion method; type: functional; settings: read-out: IZ
[59] = test system: Staphylococcus aureus; assay: Antibacterial activity against methicillin-susceptible Staphylococcus aureus 38/05 isolates after 18 hrs; type: functional; method in brief: as §1
[60] = test system: Staphylococcus aureus; assay: Antibacterial activity against Staphylococcus aureus ATCC 6538P at 100 ug/disk after 24 to 48 hrs by disc-diffusion method; type: functional; settings: read-out: IZ
[61] = test system: Pseudomonas aeruginosa; assay: Antibacterial activity against Pseudomonas aeruginosa NCTC 6749 at 400 ug/disk […] by disc-diffusion method; type: functional, organism-based
[62] = test system: Staphylococcus aureus; assay: Antibacterial activity against methicillin-resistant Staphylococcus aureus 91/06 isolates after 18 hrs; type: functional; method in brief: as §1
[63] = test system: Staphylococcus aureus; assay: Antibacterial activity against methicillin-susceptible Staphylococcus aureus 6/04 isolates after 18 hrs; type: functional; method in brief: as §1
[64] = test system: Staphylococcus aureus; assay: Antibacterial activity against methicillin-susceptible Staphylococcus aureus 49/05 isolates after 18 hrs; type: functional; method in brief: as §1
[65] = test system: Staphylococcus aureus; assay: Antibacterial activity against Staphylococcus aureus ATCC 29213 at 400 ug/disk […] by disc-diffusion method; type: functional; settings: read-out: IZ
[66] = test system: Staphylococcus aureus; assay: Antibacterial activity against Staphylococcus aureus ATCC 6538P after 18 hrs; type: functional; method in brief: as §1

CC1=C(C)C2(C)C3C(=O)N(OCC(O)C[N+](C)(C)CC(O)CON4C(=O)C5C(C4=O)C4(C)C(C)=C(C)C5(C)C4C)C(=O)C3C1(C)C2C.[Cl-] (stereo unspecified)
13 mm: zone of inhibition at 100 µg/disc [25]
25 µg/mL: MIC [6] | MIC [9] | MIC [10] | MIC [13] | MIC [17] | MIC [23] | MIC [37] | MIC [40] | MIC [49] | MIC [52] | MIC [63] | MIC [64]
16 mm: zone of inhibition at 100 µg/disc [3]
14 mm: zone of inhibition at 100 µg/disc [18] | zone of inhibition at 400 µg/disc [47] | zone of inhibition at 100 µg/disc [57]
25 mm: zone of inhibition at 100 µg/disc [16]
20 mm: zone of inhibition at 400 µg/disc [36]
100 µg/mL: MIC [14] | MIC [21] | MIC [29] | MIC [39] | MIC [46] | MIC [56] | MIC [62]
18 mm: zone of inhibition at 400 µg/disc [20]
30 mm: zone of inhibition at 400 µg/disc [22]
24 mm: zone of inhibition at 400 µg/disc [34] | zone of inhibition at 400 µg/disc [65]
21 mm: zone of inhibition at 400 µg/disc [35]
50 µg/mL: MIC [2] | MIC [5] | MIC [7] | MIC [8] | MIC [11] | MIC [19] | MIC [24] | MIC [26] | MIC [27] | MIC [31] | MIC [33] | MIC [41] | MIC [43] | MIC [44] | MIC [45] | MIC [50] | MIC [51] | MIC [53] | MIC [54] | MIC [59] | MIC [66]
200 µg/mL: MIC [30] | MIC [32] | MIC [38] | MIC [55]
23 mm: zone of inhibition at 400 µg/disc [15]
17 mm: zone of inhibition at 100 µg/disc [58] | zone of inhibition at 100 µg/disc [60]
inactive: Activity [1] | Activity [4] | Activity [12] | Activity [28] | Activity [42] | Activity [48] | Activity [61]
